The record followed here is ChEMBL document CHEMBL1137082, “Potent and selective conformationally restricted neuronal nitric oxide synthase inhibitors” (J Med Chem, 2004).

For one assay, the target named is T1, Nitric oxide synthase 3 (Bos taurus, UniProt P29473).
T1 sequence (P29473 whole entry): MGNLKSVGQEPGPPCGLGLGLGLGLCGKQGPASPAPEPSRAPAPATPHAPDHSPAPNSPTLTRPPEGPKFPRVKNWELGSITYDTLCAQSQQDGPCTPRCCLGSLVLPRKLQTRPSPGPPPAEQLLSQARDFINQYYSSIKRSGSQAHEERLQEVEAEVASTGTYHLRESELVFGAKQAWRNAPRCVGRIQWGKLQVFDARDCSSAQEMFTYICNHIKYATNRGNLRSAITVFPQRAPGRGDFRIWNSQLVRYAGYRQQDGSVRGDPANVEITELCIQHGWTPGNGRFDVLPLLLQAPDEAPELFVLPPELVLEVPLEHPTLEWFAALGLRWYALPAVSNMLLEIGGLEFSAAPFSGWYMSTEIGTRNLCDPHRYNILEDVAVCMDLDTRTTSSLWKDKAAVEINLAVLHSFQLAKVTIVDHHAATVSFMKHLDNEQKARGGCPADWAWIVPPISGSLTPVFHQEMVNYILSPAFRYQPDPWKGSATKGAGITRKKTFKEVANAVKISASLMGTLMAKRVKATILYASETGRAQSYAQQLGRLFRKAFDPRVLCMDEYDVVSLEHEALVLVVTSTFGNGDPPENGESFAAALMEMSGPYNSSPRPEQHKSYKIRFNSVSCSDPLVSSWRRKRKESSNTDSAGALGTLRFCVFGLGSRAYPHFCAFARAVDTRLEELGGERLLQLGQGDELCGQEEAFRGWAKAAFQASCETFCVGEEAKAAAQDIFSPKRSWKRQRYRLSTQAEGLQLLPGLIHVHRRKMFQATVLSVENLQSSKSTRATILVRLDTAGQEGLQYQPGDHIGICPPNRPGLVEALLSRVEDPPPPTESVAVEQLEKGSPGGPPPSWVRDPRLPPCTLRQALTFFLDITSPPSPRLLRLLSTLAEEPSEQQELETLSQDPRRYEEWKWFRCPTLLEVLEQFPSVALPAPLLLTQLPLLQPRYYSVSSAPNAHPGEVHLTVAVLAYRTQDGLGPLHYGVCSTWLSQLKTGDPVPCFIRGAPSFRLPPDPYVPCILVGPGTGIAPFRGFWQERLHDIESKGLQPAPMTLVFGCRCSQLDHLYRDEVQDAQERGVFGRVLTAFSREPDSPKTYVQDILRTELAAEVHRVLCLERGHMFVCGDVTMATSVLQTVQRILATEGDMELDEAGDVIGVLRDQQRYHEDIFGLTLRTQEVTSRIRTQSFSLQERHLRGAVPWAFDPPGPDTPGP
The assay is described as follows: Inhibitory activity against endothelial nitric oxide synthase (eNOS).

For assay [1], the target named is T2, Nitric oxide synthase 1 (Rattus norvegicus, UniProt P29476). Kind of assay: Inhibitory activity against neuronal nitric oxide synthase (nNOS).
T2 sequence (P29476 whole entry): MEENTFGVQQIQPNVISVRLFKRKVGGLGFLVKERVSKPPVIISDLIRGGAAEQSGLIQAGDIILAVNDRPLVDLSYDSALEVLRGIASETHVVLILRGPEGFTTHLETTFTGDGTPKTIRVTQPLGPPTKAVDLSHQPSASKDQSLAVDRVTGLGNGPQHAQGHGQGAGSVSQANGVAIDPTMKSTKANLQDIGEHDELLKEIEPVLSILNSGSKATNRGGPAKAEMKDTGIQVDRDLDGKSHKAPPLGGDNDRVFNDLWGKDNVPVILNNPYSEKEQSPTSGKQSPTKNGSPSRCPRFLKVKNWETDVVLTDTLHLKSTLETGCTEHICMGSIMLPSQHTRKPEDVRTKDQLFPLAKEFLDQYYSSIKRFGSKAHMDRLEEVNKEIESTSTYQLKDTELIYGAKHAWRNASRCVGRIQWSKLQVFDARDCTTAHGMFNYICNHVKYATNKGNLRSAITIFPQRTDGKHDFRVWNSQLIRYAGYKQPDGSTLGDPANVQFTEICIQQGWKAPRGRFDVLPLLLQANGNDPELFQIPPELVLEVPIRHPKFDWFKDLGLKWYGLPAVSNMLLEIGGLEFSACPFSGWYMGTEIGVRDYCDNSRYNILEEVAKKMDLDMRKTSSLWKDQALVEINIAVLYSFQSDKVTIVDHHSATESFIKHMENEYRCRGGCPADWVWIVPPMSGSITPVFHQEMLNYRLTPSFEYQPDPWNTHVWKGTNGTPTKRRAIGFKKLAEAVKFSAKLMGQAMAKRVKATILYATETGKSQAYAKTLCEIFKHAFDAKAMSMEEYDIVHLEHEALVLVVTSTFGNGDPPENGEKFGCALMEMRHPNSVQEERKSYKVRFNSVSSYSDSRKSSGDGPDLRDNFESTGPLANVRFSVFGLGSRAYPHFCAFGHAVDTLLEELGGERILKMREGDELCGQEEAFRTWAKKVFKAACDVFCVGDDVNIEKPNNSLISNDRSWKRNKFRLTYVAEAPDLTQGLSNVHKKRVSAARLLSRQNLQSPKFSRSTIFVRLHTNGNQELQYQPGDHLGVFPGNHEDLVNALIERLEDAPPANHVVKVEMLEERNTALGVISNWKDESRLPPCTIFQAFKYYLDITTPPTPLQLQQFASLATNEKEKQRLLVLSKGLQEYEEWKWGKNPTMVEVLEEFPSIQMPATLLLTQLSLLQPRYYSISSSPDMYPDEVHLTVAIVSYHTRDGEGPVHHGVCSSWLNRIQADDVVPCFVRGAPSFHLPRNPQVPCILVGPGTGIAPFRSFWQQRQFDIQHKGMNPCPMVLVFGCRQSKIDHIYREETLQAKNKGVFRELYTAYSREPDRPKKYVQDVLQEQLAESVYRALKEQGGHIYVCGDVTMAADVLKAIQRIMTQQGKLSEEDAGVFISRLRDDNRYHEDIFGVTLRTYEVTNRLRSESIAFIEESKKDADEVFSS
For assay [2], the target named is T3, Nitric oxide synthase, inducible (Mus musculus, UniProt P29477).
T3 sequence (P29477 whole entry): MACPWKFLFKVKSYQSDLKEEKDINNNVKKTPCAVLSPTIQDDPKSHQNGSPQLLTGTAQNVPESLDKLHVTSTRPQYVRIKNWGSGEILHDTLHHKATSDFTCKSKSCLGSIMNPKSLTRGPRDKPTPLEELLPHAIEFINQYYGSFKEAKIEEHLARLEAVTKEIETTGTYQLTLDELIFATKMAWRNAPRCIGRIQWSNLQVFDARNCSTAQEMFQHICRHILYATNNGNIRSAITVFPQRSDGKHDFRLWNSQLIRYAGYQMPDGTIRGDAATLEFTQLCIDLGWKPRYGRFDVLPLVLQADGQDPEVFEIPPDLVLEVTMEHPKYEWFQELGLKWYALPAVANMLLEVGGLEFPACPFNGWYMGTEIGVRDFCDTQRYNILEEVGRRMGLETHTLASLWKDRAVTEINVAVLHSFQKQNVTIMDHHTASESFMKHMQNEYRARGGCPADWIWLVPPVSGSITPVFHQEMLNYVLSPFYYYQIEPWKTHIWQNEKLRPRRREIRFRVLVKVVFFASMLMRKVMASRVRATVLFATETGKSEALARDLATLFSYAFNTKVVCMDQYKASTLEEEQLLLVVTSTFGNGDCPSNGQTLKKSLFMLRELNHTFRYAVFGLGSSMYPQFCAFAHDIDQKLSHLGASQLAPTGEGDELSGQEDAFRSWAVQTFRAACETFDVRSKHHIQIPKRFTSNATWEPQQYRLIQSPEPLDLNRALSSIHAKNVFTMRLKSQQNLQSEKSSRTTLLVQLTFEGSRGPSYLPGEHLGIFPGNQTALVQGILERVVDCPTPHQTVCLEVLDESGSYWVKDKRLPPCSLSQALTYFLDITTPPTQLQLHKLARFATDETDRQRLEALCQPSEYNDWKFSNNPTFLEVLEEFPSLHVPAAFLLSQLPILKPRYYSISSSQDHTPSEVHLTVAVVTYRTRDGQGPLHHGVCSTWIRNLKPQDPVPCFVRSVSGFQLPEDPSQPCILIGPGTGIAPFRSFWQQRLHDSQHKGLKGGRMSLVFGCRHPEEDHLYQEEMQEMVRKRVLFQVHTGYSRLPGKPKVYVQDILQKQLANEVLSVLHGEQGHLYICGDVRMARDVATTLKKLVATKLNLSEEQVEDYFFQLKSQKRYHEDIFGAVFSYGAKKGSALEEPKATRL

The target in assay [3] is T4, Nitric oxide synthase, inducible (Mus musculus) (UniProt P29477).
T4 sequence (whole entry): T3 sequence (P29477 whole entry)
The assay is described as follows: Inhibitory activity against inducible nitric oxide synthase (iNOS) at 100 uM. Details: scale not given: the % may be the effect or the level left. Summed up: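 Single-point screen against murine macrophage iNOS: enzyme residual activity measured at 100 μM inhibitor. NO formation monitored by hemoglobin capture assay with a UV/vis spectrophotometer.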

The target of assay [4] is T3, Nitric oxide synthase, inducible. The assay is described as follows: Inhibitory activity against inducible nitric oxide synthase (iNOS).
In assay [5] the target is T2, Nitric oxide synthase 1. The assay is described as follows: Binding affinity towards neuronal nitric oxide synthase (nNOS).

pIC50, pKi: −log10 of the molar value.

For `NC(=O)[C@@H]1C[C@@H](N)CN1C(=O)[C@@H](N)CCC/N=C(\N)N[N+](=O)[O-]`, the pIC50 was less than 4.00 at Nitric oxide synthase 3 and roughly 4.00 against Nitric oxide synthase 1 [1].
The corresponding values for `N=C(NCCC[C@@H](N)C(=O)N1CC(N)C[C@@H]1C(N)=O)N[N+](=O)[O-]` (single isomer, unassigned; cis) are less than 4.00 and roughly 4.00.
With `NC(=O)[C@@H]1C[C@@H](NC(=O)[C@@H](N)CCC/N=C(\N)N[N+](=O)[O-])CN1`, the negative-log Ki (pKi) in assay [2] is 4.54. The pIC50 was 6.19 on Nitric oxide synthase 1 [1] and 4.19 in assay [4]. The Activity in assay [3] stood at 10%.
As to `N=C(NCCC[C@H](N)C(=O)NC1CNC(C(N)=O)C1)N[N+](=O)[O-]` (single isomer, unassigned), the pKi is 3.70 in assay [2] and 5.96 at Nitric oxide synthase 1 [5]. Further, the pIC50 is 5.02 against Nitric oxide synthase 1 [1] and 3.36 in assay [4]. The compound also came in with an Activity in assay [3] of 78%.
